From ChEMBL document CHEMBL1153110, “Optimization of (4,4-difluoro-1,2,3,4-tetrahydro-5H-1-benzazepine-5-ylidene)acetamide derivatives as arginine vasopressin V2 receptor agonists and discussion of their binding modes” (Bioorg Med Chem, 2009)

What was measured:
Vasopressin V1a receptor = Vasopressin V1a receptor (Homo sapiens, UniProt P37288); test: Displacement of [3H]vasopressin from human vasopressin V1A receptor expressed in CHO cells by microplate scintillation counting; type: cell-based
Rattus norvegicus = test: Antidiuretic activity in water-loaded po dosed Wistar rat assessed as decrease in urinary excretion administered 15 mins prior to water loading measured up to 4 hrs; type: functional; settings: Urine
Outline: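 Male Wistar rats (200–300 g) were pre-screened for at least 70% excretion of an oral water load. They were deprived of feed and water and dosed orally without anesthesia. Distilled water (30 mL/kg po) was given 15 min later, and urine was collected in metabolic cages for 4 h (n = 3–6). Excretion was expressed as % of the loaded volume. ED50, the dose lowering excretion to 50%, came from linear regression.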

Vasopressin V2 receptor [1] = biological target: T1, Vasopressin V2 receptor (Homo sapiens, UniProt P30518); test: Intrinsic activity at human vasopressin V2 receptor expressed in CHO cells assessed as cAMP accumulation by HTRF assay relative to AVP; type: functional, cell-based
T1 sequence (P30518 whole entry): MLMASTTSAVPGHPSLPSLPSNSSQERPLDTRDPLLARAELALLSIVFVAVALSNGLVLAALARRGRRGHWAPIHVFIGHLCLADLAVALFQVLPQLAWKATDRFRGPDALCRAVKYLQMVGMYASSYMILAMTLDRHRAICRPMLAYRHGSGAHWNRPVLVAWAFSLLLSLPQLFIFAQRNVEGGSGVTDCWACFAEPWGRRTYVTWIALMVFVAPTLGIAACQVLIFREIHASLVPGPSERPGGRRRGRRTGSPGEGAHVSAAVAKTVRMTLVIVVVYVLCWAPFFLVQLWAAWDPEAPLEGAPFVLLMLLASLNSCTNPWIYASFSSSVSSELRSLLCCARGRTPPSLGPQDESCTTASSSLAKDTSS
Outline: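 Intrinsic activity was measured in the cAMP HTRF assay in human V2-CHO cells: 24 h serum-free, then 10 min at 37 °C with 1 mmol/L IBMX. It is the compound's maximal response as a percentage of the maximal AVP response (100%). Assays were run in triplicate.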

[2] = biological target: Vasopressin V1a/V2 (Homo sapiens) (UniProt P30518+P37288); test: Selectivity ratio of Ki for human vasopressin V1A receptor to Ki for human vasopressin V2 receptors
Vasopressin V1a/V2 (Homo sapiens), sequence (P30518 whole entry, looked up): as the sequence (P30518 whole entry) above
Vasopressin V1a/V2 (Homo sapiens), sequence (P37288 whole entry, looked up): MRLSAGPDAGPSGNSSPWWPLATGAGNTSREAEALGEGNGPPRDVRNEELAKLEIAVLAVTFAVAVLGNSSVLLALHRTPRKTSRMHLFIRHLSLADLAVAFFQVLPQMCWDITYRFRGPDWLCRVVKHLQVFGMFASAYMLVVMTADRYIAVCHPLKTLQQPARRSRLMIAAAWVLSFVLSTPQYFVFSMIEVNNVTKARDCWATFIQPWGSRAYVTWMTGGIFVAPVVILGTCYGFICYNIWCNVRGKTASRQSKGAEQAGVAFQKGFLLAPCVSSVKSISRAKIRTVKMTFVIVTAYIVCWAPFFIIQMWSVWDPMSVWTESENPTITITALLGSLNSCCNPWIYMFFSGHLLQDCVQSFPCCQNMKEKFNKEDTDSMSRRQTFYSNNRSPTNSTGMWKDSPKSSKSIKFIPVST

Vasopressin V2 receptor [3] = biological target: T1, Vasopressin V2 receptor; test: Displacement of [3H]vasopressin from human vasopressin V2 receptor expressed in CHO cells by microplate scintillation counting; type: cell-based
Outline: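 Membranes came from human V2-expressing CHO cells: hypotonic lysis, then centrifugation at 1000g and 35,000g at 4 °C. They were incubated with [3H]vasopressin at 0.91 nmol/L final in 50 mmol/L Tris-HCl pH 7.4, filtered on GF/B and washed with ice-cold Tris buffer. Retained radioactivity was scintillation counted. Assays were run in triplicate.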

Vasopressin V2 receptor [4] = biological target: T1, Vasopressin V2 receptor; test: Agonist activity at human vasopressin V2 receptor expressed in CHO cells assessed as cAMP accumulation by HTRF assay; type: functional, cell-based
Outline: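 CHO cells with human V2 receptor were grown to subconfluence and serum-starved for 24 h. They were then exposed to test compound for 10 min at 37 °C in α-MEM with 1 mmol/L IBMX and 0.1% BSA, and lysed in PBS with 0.2% Triton X-100. cAMP was read by HTRF. EC50 is the concentration giving 50% of the maximal AVP response. Triplicate.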

Vasopressin V1a receptor, sequence (P37288 whole entry): as the sequence (P37288 whole entry, looked up) above

Ki (Vasopressin V1a receptor) | Intrinsic activity (Vasopressin V2 receptor [1]) | Ratio Ki [2] | Ki (Vasopressin V2 receptor [3]) | EC50 (Vasopressin V2 receptor [4]) | Compound | ED50 (Rattus norvegicus)
170 nM | 115% | 2.2 | 78 nM | 2.4 nM | Cc1ccn(-c2ccc(C(=O)N3CCC(F)(F)/C(=C\C(=O)NCCO)c4ccccc43)c(C(F)(F)F)c2)n1 | 0.2 mg/kg
39 nM | 114% | 2.4 | 16 nM | 1 nM | C[C@@H]1CCN(c2ccc(C(=O)N3CCC(F)(F)/C(=C\C(=O)NCCO)c4ccccc43)c(C(F)(F)F)c2)C1 | 0.04 mg/kg
17 nM | 109% | 1.2 | 14 nM | 0.98 nM | C[C@H]1CCN(c2ccc(C(=O)N3CCC(F)(F)/C(=C\C(=O)NCCO)c4ccccc43)c(Cl)c2)C1 | –
43 nM | 111% | 3.1 | 14 nM | 1 nM | C[C@H]1CCN(c2ccc(C(=O)N3CCC(F)(F)/C(=C\C(=O)NCCO)c4ccccc43)c(C(F)(F)F)c2)C1 | 0.012 mg/kg
13 nM | 118% | 1 | 13 nM | 0.99 nM | C[C@@H]1CCN(c2ccc(C(=O)N3CCC(F)(F)/C(=C\C(=O)NCCO)c4ccccc43)c(Cl)c2)C1 | –
– | 93.9% | 2.9 | – | – | Cc1ccn(-c2ccc(C(=O)N3CCC(F)(F)/C(=C\C(=O)NCCO)c4ccccc43)c(Cl)c2)n1 | 0.14 mg/kg
